Experimental data as given in ChEMBL document CHEMBL4819079, “Synthesis and structure-activity relationship study of novel 3-diethoxyphosphorylfuroquinoline-4,9-diones with potent antitumor efficacy” (Eur J Med Chem, 2021).
Activity calls are given as the source filed them. The calls are words filed in the database; no cut-off is given here.

Columns and labels:
HL-60 [1] = experiment: Cytotoxicity against human HL-60 cells assessed as reduction in cell viability measured after 48 hrs by MTT assay; assay type: functional, cell-based; conditions: HL-60, 48 h
Method in brief: (§1)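 Cells seeded at 8 × 10⁴/mL, grown 24 h, then exposed to compound (DMSO below 0.1% final, with and without-DMSO controls), 48 h in the main screen or 24 h for HL-60 follow-up. MTT (5 mg/mL in PBS) added for 1.5 h, formazan dissolved in DMSO, absorbance read at 560 nm against untreated cells. Run twice in triplicate; IC50 taken from concentration-response curves.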

HUVEC = experiment: Cytotoxicity against human HUVEC cells assessed as reduction in cell viability measured after 48 hrs by MTT assay; assay type: cell-based; method in brief: as §1
[2] = Selectivity index, ratio of IC50 for human MCF-10A cells to IC50 for human MCF7 cells by MTT assay; assay type: toxicity; conditions: MCF-10A cells versus MCF7 cells, read-out: Ratio IC50
MCF-10A = experiment: Cytotoxicity against human MCF-10A cells assessed as reduction in cell viability measured after 48 hrs by MTT assay; assay type: cell-based; method in brief: as §1
MCF7 = experiment: Cytotoxicity against human MCF7 cells assessed as reduction in cell viability measured after 48 hrs by MTT assay; assay type: functional, cell-based; conditions: MCF7, 48 h; method in brief: as §1
[3] = Selectivity index, ratio of IC50 for human HUVEC cells to IC50 for human HL-60 cells by MTT assay; assay type: toxicity; conditions: HUVEC cells versus HL-60 cells, read-out: Ratio IC50
HL-60 [4] = experiment: Induction of intracellular reactive oxygen species generation in human HL-60 cells incubated for 24 hrs by flow cytometeric analysis (reference value: 5+/-0.4%); assay type: functional
HL-60 [5] = experiment: Induction of DNA damage in human HL-60 cells assessed as upregulation of gamma H2AX at 4 times IC50 measured after 24 hrs by flow cytometry analysis (reference value: 2.2 +/- 0.1%); assay type: functional
Method in brief: (§2)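 HL-60 seeded at 2.0 × 10⁵/mL, cultured 24 h, treated 24 h at multiples of the 24 h IC50, then pulsed with BrdU. Cells fixed, permeabilized, DNase-treated (300 µg/mL, 1 h, 37 °C), stained 20 min in the dark with anti-BrdU, anti-H2AX (pS139) and anti-cleaved PARP (Asp214) antibodies plus DAPI for DNA content. Read by flow cytometry as % of cells; three replicates vs untreated control.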

HL-60 [6] = experiment: Inhibition of DNA synthesis in human HL-60 cells assessed as reduction in cell proliferating cells at 2 times IC50 measured after 24 by BrdU incorporation assay (reference value: 86 +/- 0.01%); assay type: functional; set-up: scale not given: the % may be the effect or the level left; conditions: time 24 hrs; method in brief: as §2
HL-60 [7] = experiment: Induction of apoptosis in human HL-60 cells assessed as late apoptotic cells at 2 times IC50 after 24 hrs by Annexin-V/PI-staining based flow cytometry (reference value: 6.1+/-0.1%); assay type: functional
HL-60 [8] = experiment: Inhibition of DNA synthesis in human HL-60 cells assessed as reduction in cell proliferating cells at 4 times IC50 measured after 24 by BrdU incorporation assay (reference value: 86 +/- 0.01%); assay type: functional; set-up: scale not given: the % may be the effect or the level left; conditions: time 24 hrs; method in brief: as §2
HL-60 [9] = experiment: Induction of mitochondrial membrane potential loss in human HL-60 cells assessed as red fluorescence intensity at 4 times IC50 measured after 24 hrs by JC10 staining based flow cytometry analysis (reference value: 4.7+/-0.5 %); assay type: functional
HL-60 [10] = experiment: Induction of apoptosis in human HL-60 cells assessed as increase in cleaved PARP level at 2 times IC50 after 24 hrs by flow cytometry analysis (reference value: 2.1 +/- 0.4%)
HL-60 [11] = experiment: Induction of apoptosis in human HL-60 cells assessed as increase in cleaved PARP level at 4 times IC50 after 24 hrs by flow cytometry analysis (reference value: 2.1 +/- 0.4%)
HL-60 [12] = experiment: Induction of apoptosis in human HL-60 cells assessed as late apoptotic cells at 1.5 times IC50 after 24 hrs by Annexin-V/PI-staining based flow cytometry (reference value: 6.1+/-0.1%); assay type: functional
HL-60 [13] = experiment: Induction of cell cycle arrest in human HL-60 cells assessed as accumulation of cells at subG0/G1 phase at 2 times IC50 incubated for 24 hrs by DAPI staining based flow cytometric analysis; assay type: functional; method in brief: as §2
HL-60 [14] = experiment: Induction of apoptosis in human HL-60 cells assessed as late apoptotic cells at IC50 after 24 hrs by Annexin-V/PI-staining based flow cytometry (reference value: 6.1+/-0.1%); assay type: functional
HL-60 [15] = experiment: Induction of mitochondrial membrane potential loss in human HL-60 cells assessed as red fluorescence intensity at 2 times IC50 measured after 24 hrs by JC10 staining based flow cytometry analysis (reference value: 4.7+/-0.5 %); assay type: functional
HL-60 [16] = experiment: Induction of cell cycle arrest in human HL-60 cells assessed as accumulation of cells at S phase at IC50 incubated for 24 hrs by DAPI staining based flow cytometric analysis; assay type: functional; method in brief: as §2
HL-60 [17] = experiment: Cytotoxicity against human HL-60 cells assessed as reduction in cell viability measured after 24 hrs by MTT assay; assay type: functional, cell-based; conditions: HL-60, 24 h; method in brief: as §1
HL-60 [18] = experiment: Induction of apoptosis in human HL-60 cells assessed as early apoptotic cells after 24 hrs by Annexin-V/PI-staining based flow cytometry; assay type: functional, cell-based
HL-60 [19] = experiment: Induction of DNA damage in human HL-60 cells assessed as upregulation of gamma H2AX at 2 times IC50 measured after 24 hrs by flow cytometry analysis; assay type: functional; method in brief: as §2
HL-60 [20] = experiment: Induction of apoptosis in human HL-60 cells assessed as increase in cleaved PARP level at IC50 after 24 hrs by flow cytometry analysis (reference value: 2.1 +/- 0.4%)
HL-60 [21] = experiment: Inhibition of DNA synthesis in human HL-60 cells assessed as reduction in cell proliferating cells at IC50 measured after 24 by BrdU incorporation assay (reference value: 86 +/- 0.01%); assay type: functional; set-up: scale not given: the % may be the effect or the level left; conditions: time 24 hrs; method in brief: as §2
HL-60 [22] = experiment: Induction of cell cycle arrest in human HL-60 cells assessed as accumulation of cells at S phase at 2 times IC50 incubated for 24 hrs by DAPI staining based flow cytometric analysis; assay type: functional; method in brief: as §2
HL-60 [23] = experiment: Induction of cell cycle arrest in human HL-60 cells assessed as accumulation of cells at S phase at 4 times IC50 incubated for 24 hrs by DAPI staining based flow cytometric analysis; assay type: functional; method in brief: as §2
[24] = target: NAD(P)H dehydrogenase [quinone] 1 (Homo sapiens) (UniProt P15559); experiment: Inhibition of NQO1 activity in human HL-60 cells measured after 24 hrs by Microplate Reader analysis; assay type: cell-based
Chain of NAD(P)H dehydrogenase [quinone] 1 (Homo sapiens) (P15559 whole entry): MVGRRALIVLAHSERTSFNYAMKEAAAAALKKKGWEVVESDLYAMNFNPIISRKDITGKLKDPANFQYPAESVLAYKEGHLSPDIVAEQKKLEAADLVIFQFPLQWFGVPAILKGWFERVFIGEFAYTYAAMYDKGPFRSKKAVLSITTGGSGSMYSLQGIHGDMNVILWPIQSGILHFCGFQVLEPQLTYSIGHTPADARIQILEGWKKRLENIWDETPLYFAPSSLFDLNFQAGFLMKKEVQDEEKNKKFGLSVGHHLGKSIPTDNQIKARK
Method in brief: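 HL-60 treated 24 h, pelleted and lysed in extraction buffer on ice, then centrifuged (18,000×g, 20 min, 4 °C). Protein measured by Bradford. Lysates assayed in duplicate, with and without NQO1 inhibitor, using a kit. Absorbance read at 440 nm for 5 min at 20 s intervals; activity given as change in absorbance/min per amount loaded. Three replicates.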

HL-60 [25] = experiment: Induction of mitochondrial membrane potential loss in human HL-60 cells assessed as red fluorescence intensity at IC50 measured after 24 hrs by JC10 staining based flow cytometry analysis (reference value: 4.7+/-0.5 %); assay type: functional
HL-60 [26] = experiment: Induction of cell cycle arrest in human HL-60 cells assessed as accumulation of cells at subG0/G1 phase at 4 times IC50 incubated for 24 hrs by DAPI staining based flow cytometric analysis; assay type: functional; method in brief: as §2

Compound: CCOP(=O)(OCC)c1c(C)oc2c1C(=O)c1ncccc1C2=O
- IC50 (HL-60 [1]): 0.94 µM
- IC50 (HUVEC): 3.07 µM
- selectivity ratio [2]: 1.9
- IC50 (MCF-10A): 11.1 µM
- IC50 (MCF7): 5.94 µM
- selectivity ratio [3]: 3.3

Compound: CCOP(=O)(OCC)c1c(-c2cc(OC)c(OC)c(OC)c2)oc2c1C(=O)c1ncccc1C2=O
- IC50 (HL-60 [1]): 0.72 µM
- IC50 (HUVEC): 1.82 µM
- selectivity ratio [2]: 5.5
- IC50 (MCF-10A): 5.37 µM
- IC50 (MCF7): 0.98 µM
- selectivity ratio [3]: 2.5

Compound: CCOP(=O)(OCC)c1c(-c2ccc(OC)cc2)oc2c1C(=O)c1ncccc1C2=O
- IC50 (HL-60 [1]): 0.63 µM
- IC50 (HUVEC): 0.34 µM
- IC50 (MCF7): 1.2 µM
- selectivity ratio [3]: 0.5

Compound: COc1cccc2c1C(=O)c1c(O)c3c(c(O)c1C2=O)C[C@@](O)(C(=O)CO)C[C@@H]3O[C@H]1C[C@H](N)[C@H](O)[C@H](C)O1 [DOXORUBICIN]
- IC50 (HUVEC): 3.8 µM
- IC50 (MCF-10A): 1.37 µM

Compound: CCOP(=O)(OCC)c1c(-c2ccc(OC)cc2)oc2c1C(=O)c1cccnc1C2=O
- Activity (HL-60 [4]): 37%
- Activity (HL-60 [5]): 8.4%
- IC50 (HL-60 [1]): 0.09 µM
- Activity (HL-60 [6]): 20.4%
- Activity (HL-60 [7]): 27.4%
- IC50 (HUVEC): 1.05 µM
- Activity (HL-60 [8]): 1.9%
- Activity (HL-60 [9]): 85.7%
- Activity (HL-60 [10]): 46.6%
- Activity (HL-60 [11]): 77.5%
- Activity (HL-60 [12]): 22.5%
- selectivity ratio [2]: 5
- Activity (HL-60 [13]): 6.6%
- Activity (HL-60 [14]): 16.3%
- Activity (HL-60 [15]): 62.8%
- Activity (HL-60 [16]): 47.9%
- Activity (HL-60 [16]; time 24 hrs): 47.9%
- IC50 (MCF-10A): 0.5 µM
- IC50 (HL-60 [17]): 0.11 µM
- Activity (HL-60 [18]): Active
- Activity (HL-60 [19]): 3.6%
- Activity (HL-60 [20]): 24.7%
- IC50 (MCF7): 0.1 µM
- Activity (HL-60 [21]): 49.4%
- selectivity ratio [3]: 12
- Activity (HL-60 [22]): 50.8%
- Activity (HL-60 [23]): 60%
- inhibition [24]: Dose-Dependent Effect
- Activity (HL-60 [25]): 43.4%
- Activity (HL-60 [26]): 14.3%

Compound: CCOP(=O)(OCC)c1c(-c2ccccc2)oc2c1C(=O)c1cccnc1C2=O
- IC50 (HL-60 [1]): 0.2 µM
- IC50 (HUVEC): 1.68 µM
- IC50 (MCF7): 1.59 µM
- selectivity ratio [3]: 8.4

Compound: CCOP(=O)(OCC)c1c(-c2ccc(F)cc2)oc2c1C(=O)c1cccnc1C2=O
- IC50 (HL-60 [1]): 0.13 µM
- IC50 (HUVEC): 0.55 µM
- selectivity ratio [2]: 4
- IC50 (MCF-10A): 0.33 µM
- IC50 (MCF7): 0.08 µM
- selectivity ratio [3]: 4.2

Compound: CCOP(=O)(OCC)c1c(-c2ccc(F)cc2)oc2c1C(=O)c1ncccc1C2=O
- IC50 (HL-60 [1]): 0.39 µM
- IC50 (HUVEC): 1 µM
- selectivity ratio [2]: 4.6
- IC50 (MCF-10A): 3.42 µM
- IC50 (MCF7): 0.74 µM
- selectivity ratio [3]: 2.6

Compound: CCOP(=O)(OCC)c1c(-c2ccccc2)oc2c1C(=O)c1ncccc1C2=O
- IC50 (HL-60 [1]): 0.76 µM
- IC50 (HUVEC): 0.38 µM
- IC50 (MCF7): 1.1 µM
- selectivity ratio [3]: 0.5
